Measured values: PubChem BioAssay
Calls of active or inactive are those of the source.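 Rule for the calls, unless noted: active = viability at or under a set limit in both replicates, limit being median viability minus 3 SD (cut at about 48% in these data, passing the limit was not always enough); inconclusive = at or under the limit in just one replicate; inactive = at or above the limit in both replicates.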 Peptide text beside a SMILES is read from it. * marks the point of attachment. Boc = CC(C)(C)OC(=O)*

Tests used:
[1] = Her2 expression decrease, cell viability multiplex – SKBR3 breast tumor cells, AlphaScreen, ATP viability, primary screen (AID 461;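 active = Her2 level under about 52% in both replicate screens, with viability over 70% of control, limit read from the data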;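 for Her2 level: lower value means less Her2 protein in the cells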;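 for viability: percent of carrier control wells set as 100% viability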); details: SKBR3 Her2 protein level, 18-24 h, measured here: SKBR3 viability, ATP luminescence, at 10 µM
[2] = target: Receptor tyrosine-protein kinase erbB-2 (Homo sapiens) (UniProt P04626); test: as above; details: 18-24 h, at 10 µM, stronger effect = lower value
[3] = reduced viability of SK-BR-3 breast cancer cells – cell-based, 24 h, human, pilot screen (AID 572;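 active = viability at or below 10% of carrier control in both of two separate runs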;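 note: compound exposure lasted between 18 and 24 h rather than exactly 24 h; 100% = carrier-treated control wells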); details: SK-BR-3 viability, CellTiter-Glo luminescence, at 10 µM, stronger effect = lower value
[4] = HUVEC growth inhibition – cell-based, human, primary screen (AID 575;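 active = viability at or below 30% in both replicate assays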;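 note: 100% = median of untreated cell wells with 0.1% DMSO on each plate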); details: HUVEC proliferation, CellTiter-Glo luminescence, 72 h; at 10 µM; stronger effect = lower value
How it was run: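 Test system – primary HUVEC, no more than 12 passages · Dosing – one dose, 10 µM final, 0.1% DMSO · Times – 72 h treatment at 37 °C · Measured by – ATP-based CellTiter-Glo luminescent read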

[5] = H69AR cell proliferation blockers – human, duplicate replicates, primary screen (AID 580); details: H69AR lung tumor cells viability, ATP luminescence, 72 h; at 10 µM; stronger effect = lower value;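 note: 100% = mean luminescence of untreated wells and 0% = no signal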
[6] = MRP1 drug-resistance reversers in H69AR cells – cell-based, doxorubicin co-treatment, pilot screen (AID 601;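 active = viability loss from added drug above about 55%, and viability with drug at most 40%, in both replicates, limit read from the data, passing the limit was not always enough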); details: CellTiter-Glo, 72 h, at 10 µM; for differential viability (reversal): stronger effect = higher value
[7] = yeast transport mutant growth inhibition pilot in 384-well plates, post-Golgi transport modulator project (AID 636; in the data active = inhibition above about 31%); details: absorbance 615 nm, about 18 h, stronger effect = higher value
[8] = growth suppression of yeast trafficking mutant, preliminary HTS, modulators of trafficking downstream of Golgi apparatus project, 1536-format plate, OD 615 nm (AID 637; in the data active = inhibition above about 30%); details: yeast transport mutant growth, absorbance 615 nm, 18 h; stronger effect = higher value
[9] = H69AR cells + 2 uM doxorubicin, measured here: viability with 2 uM doxorubicin, stronger effect = lower value
[10] = H69AR cells, compound alone cytotoxicity

Receptor tyrosine-protein kinase erbB-2 (Homo sapiens), sequence (P04626 whole entry, looked up): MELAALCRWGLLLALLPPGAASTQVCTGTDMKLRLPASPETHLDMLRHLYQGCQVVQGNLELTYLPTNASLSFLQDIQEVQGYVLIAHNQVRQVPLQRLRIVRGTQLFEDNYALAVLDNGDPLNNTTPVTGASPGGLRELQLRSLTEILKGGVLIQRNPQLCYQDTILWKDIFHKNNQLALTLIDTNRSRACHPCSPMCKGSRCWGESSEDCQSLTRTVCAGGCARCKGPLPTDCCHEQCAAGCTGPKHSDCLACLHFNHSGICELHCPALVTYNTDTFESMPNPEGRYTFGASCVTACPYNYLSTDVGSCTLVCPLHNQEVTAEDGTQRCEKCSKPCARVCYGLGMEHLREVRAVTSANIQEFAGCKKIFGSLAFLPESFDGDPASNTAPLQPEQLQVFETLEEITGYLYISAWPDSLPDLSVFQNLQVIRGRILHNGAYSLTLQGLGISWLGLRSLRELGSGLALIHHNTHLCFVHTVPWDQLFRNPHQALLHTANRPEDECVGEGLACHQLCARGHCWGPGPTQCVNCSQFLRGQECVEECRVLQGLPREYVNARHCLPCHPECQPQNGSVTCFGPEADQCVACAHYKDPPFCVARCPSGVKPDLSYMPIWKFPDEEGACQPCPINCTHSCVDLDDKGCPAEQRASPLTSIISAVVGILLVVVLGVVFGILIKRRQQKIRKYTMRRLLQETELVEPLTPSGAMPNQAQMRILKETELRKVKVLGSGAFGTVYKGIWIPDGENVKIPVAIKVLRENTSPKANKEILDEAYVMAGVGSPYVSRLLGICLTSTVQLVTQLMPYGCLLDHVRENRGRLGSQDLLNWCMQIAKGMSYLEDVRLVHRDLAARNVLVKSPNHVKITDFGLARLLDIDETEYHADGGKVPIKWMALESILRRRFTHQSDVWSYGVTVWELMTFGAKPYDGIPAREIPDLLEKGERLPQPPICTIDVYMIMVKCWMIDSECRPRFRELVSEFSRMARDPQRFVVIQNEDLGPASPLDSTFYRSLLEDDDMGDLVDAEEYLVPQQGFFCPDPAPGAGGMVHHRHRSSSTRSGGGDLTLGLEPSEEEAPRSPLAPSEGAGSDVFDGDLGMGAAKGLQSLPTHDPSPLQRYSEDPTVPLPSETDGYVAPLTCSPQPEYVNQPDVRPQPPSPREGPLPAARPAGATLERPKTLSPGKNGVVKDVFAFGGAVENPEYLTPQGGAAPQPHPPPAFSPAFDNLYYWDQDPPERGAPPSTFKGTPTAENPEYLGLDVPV

SMILES | viability [1] [%] | Her2 level [2] | viability [3] | viability [4] | viability [5] | differential viability (reversal) ([6]; H69AR cells + 2 uM doxorubicin) | viability [6, 9] [%] | viability [6, 10] [%] | inhibition [7] | inhibition [8]
Cc1cc(C)c2c(n1)nn1c(N3CCOCC3)cc(C)nc21 | 90 | 87.5% (inactive) | 90% (inactive) | 110% (inactive) | 87.1% (inactive) | -6.34% (inactive) | 93.4 | 87.1 | -4.86% (inactive) | 0.79% (inactive)
CCOc1ccc(NC(=O)C2CC(=O)N(C(C)C)C2)cc1 (stereo not given) | 103 | 82% (inactive) | 103% (inactive) | 114% (inactive) | 99.7% (inactive) | 7% (inactive) | 92.7 | 99.7 | -2% (inactive) | 0.49% (inactive)
O=C(c1ccccc1)N1CCCCC(Sc2nnnn2-c2ccccc2)C1=O (stereo not given) | 89.5 | 104% (inactive) | 89.5% (inactive) | 82.7% (inactive) | 104% (inactive) | 12.6% (inactive) | 91.1 | 104 | -6.13% (inactive) | -0.32% (inactive)
c1ccc(N=P(c2nc3ccccc3o2)(N2CCOCC2)N2CCOCC2)cc1 | 119 | 89.5% (inactive) | 119% (inactive) | 104% (inactive) | 91.4% (inactive) | 1.96% (inactive) | 89.4 | 91.4 | -4.27% (inactive) | 7.26% (inactive)
CSCCC(NC(=O)c1ccco1)C(=O)OC(C)C(=O)NC(=O)NC1CCCCC1 (stereo not given) | 88 | 99% (inactive) | 88% (inactive) | 96.1% (inactive) | 111% (inactive) | 16.1% (inactive) | 95 | 111 | -3.9% (inactive) | 8.52% (inactive)
Cn1cnnc1SCC(=O)Nc1sc2c(c1C#N)CCCCC2 | 86 | 102% (inactive) | 86% (inactive) | 73.5% (inactive) | 95.2% (inactive) | 11.4% (inactive) | 83.9 | 95.2 | 10.1% (inactive) | 27.9% (inactive)
CCCOc1ccc([C@@H]2C3CN(C(=O)OCC)CC=C3C(C#N)=C(N)C2(C#N)C#N)cc1OC (stereo not given in full) | 88 | 40% (active) | 88% (inactive) | 85.2% (inactive) | 63.4% (inactive) | -11.8% (inactive) | 75.2 | 63.4 | -7.03% (inactive) | 0% (inactive)
COc1cc(C(c2sc3nc(C)nn3c2O)N2CC(C)CC(C)C2)cc(OC)c1OC (stereo not given) | 78 | 98.5% (inactive) | 78% (inactive) | 98.8% (inactive) | 103% (inactive) | 0.2% (inactive) | 103 | 103 | 0.9% (inactive) | 0.17% (inactive)
CC(c1nnc(SCC(=O)Nc2sccc2C#N)n1-c1ccc(Cl)cc1)N(C)C (stereo not given) | 103 | 74% (inactive) | 103% (inactive) | 91.8% (inactive) | 75.4% (inactive) | -5.88% (inactive) | 81.2 | 75.4 | -3.68% (inactive) | 0.79% (inactive)
CC(C)CC(NC(=O)OC(C)(C)C)C(=O)NC(C(=O)NC(C)C(N)=O)C(C)C (stereo not drawn) (Boc-Leu-Val-Ala-NH2; configuration not given here) | 102 | 107% (inactive) | 102% (inactive) | 94.2% (inactive) | 112% (inactive) | 19.3% (inactive) | 93 | 112 | -4.27% (inactive) | -3.23% (inactive)
COc1ccc(NCc2nnc(SCC(=O)Nc3cc(C)cc(C)c3)o2)cc1 | 112 | 90.5% (inactive) | 112% (inactive) | 70% (inactive) | 81.9% (inactive) | -3.66% (inactive) | 85.6 | 81.9 | -6.53% (inactive) | -1.64% (inactive)
CCOC(=O)Nc1cc(OCC)c(NC(=O)C2CC2)cc1OCC | 97 | 112% (inactive) | 97% (inactive) | 111% (inactive) | 100% (inactive) | 12.8% (inactive) | 87.3 | 100 | -6.13% (inactive) | -4.26% (inactive)
OCCNCC(O)Cn1ccc2ccccc21 (stereo not given) | 118 | 94.5% (inactive) | 118% (inactive) | 107% (inactive) | 88.6% (inactive) | 0.01% (inactive) | 88.6 | 88.6 | -3.77% (inactive) | -0.16% (inactive)
Cc1ccc(C(=O)N2CCN(C(=O)c3ccc(C)c(C)c3)C(C)C2)cc1C (stereo not given) | 84.5 | 81% (inactive) | 84.5% (inactive) | 97.5% (inactive) | 82.2% (inactive) | 12.2% (inactive) | 70 | 82.2 | -4.61% (inactive) | -1.67% (inactive)
Cc1cc(NC(=O)CSc2ccc3nnc(-c4cccc(F)c4)n3n2)no1 | 108 | 102% (inactive) | 108% (inactive) | 103% (inactive) | 94.6% (inactive) | 8.17% (inactive) | 86.4 | 94.6 | -4.19% (inactive) | -4.17% (inactive)
O=C1c2ccccc2C(=O)N1C/C=C/c1ccccc1 | 81 | 75% (inactive) | 81% (inactive) | 78.2% (inactive) | 96.7% (inactive) | 7.29% (inactive) | 89.5 | 96.7 | -3.47% (inactive) | -1.29% (inactive)

SMILES | viability [1] [%] | Her2 level [2] | viability [3] | viability [4] | viability [5] | differential viability (reversal) ([6]; H69AR cells + 2 uM doxorubicin) | viability [6, 9] [%] | viability [6, 10] [%] | inhibition [7] | inhibition [8]
COc1ccc(C(=O)NCCSc2ccccn2)cc1 | 97 | 108% (inactive) | 97% (inactive) | 102% (inactive) | 96% (inactive) | 17.4% (inactive) | 78.6 | 96 | -7.07% (inactive) | 0.32% (inactive)
N#Cc1c(N2C(=O)C3C4C=CC(C4)C3C2=O)sc2c1CCC2 (stereo not given) | 91.5 | 86.5% (inactive) | 91.5% (inactive) | 91% (inactive) | 90.3% (inactive) | -10.1% (inactive) | 100 | 90.3 | -5.07% (inactive) | -2.62% (inactive)
CCOc1ccccc1C(=O)NCCC(=O)O | 95 | 112% (inactive) | 95% (inactive) | 111% (inactive) | 96.4% (inactive) | 1.32% (inactive) | 95.1 | 96.4 | -0.66% (inactive) | 11.3% (inactive)
O=c1[nH]c2c(s1)C(c1ccco1)C1C3CCC(C3)C1S2 (stereo not given) | 100 | 80% (inactive) | 100% (inactive) | 113% (inactive) | 78.8% (inactive) | -10.5% (inactive) | 89.3 | 78.8 | -3.29% (inactive) | 2.73% (inactive)
O=C(Cn1ccc2ccccc2c1=O)Nc1ccc2c(c1)OCO2 | 104 | 95.5% (inactive) | 104% (inactive) | 95.7% (inactive) | 107% (inactive) | 14.8% (inactive) | 92.2 | 107 | 1.49% (inactive) | -3.17% (inactive)
COc1cc(OC)nc(NC(=O)CSc2nc3ccccc3o2)n1 | 87.5 | 82.5% (inactive) | 87.5% (inactive) | 97.7% (inactive) | 92.4% (inactive) | -2.58% (inactive) | 94.9 | 92.4 | -6.4% (inactive) | 2.95% (inactive)
Cc1ccc(-c2nnc3ccc(SCC(=O)NCc4ccco4)nn23)cc1 | 100 | 87.5% (inactive) | 100% (inactive) | 89% (inactive) | 93.2% (inactive) | 9.33% (inactive) | 83.9 | 93.2 | -5.41% (inactive) | -8.33% (inactive)
COC(=O)c1ccc(NC(=O)CN2C(=O)CSC2=O)cc1 | 104 | 93% (inactive) | 104% (inactive) | 90.1% (inactive) | 106% (inactive) | 12% (inactive) | 94.4 | 106 | -4.67% (inactive) | 2.3% (inactive)
CCOC(=O)C(C)n1cnc2c(nnn2Cc2ccc(C)cc2)c1=O (stereo not given) | 116 | 95.5% (inactive) | 116% (inactive) | 104% (inactive) | 91.9% (inactive) | 3.18% (inactive) | 88.7 | 91.9 | -9.73% (inactive) | 1.9% (inactive)
Cc1nc(/N=C(\N)Nc2ccccc2)nc2ccccc12 | 91.5 | 67.5% (inactive) | 91.5% (inactive) | 74.5% (inactive) | 78.7% (inactive) | -21% (inactive) | 99.7 | 78.7 | -0.26% (inactive) | 10.5% (inactive)
O=c1c(CN2CCN(Cc3ccccc3)CC2)coc2ccc(Cl)cc12 | 90 | 85.5% (inactive) | 90% (inactive) | 100% (inactive) | 95.7% (inactive) | 12.5% (inactive) | 83.3 | 95.7 | -4.81% (inactive) | -6.89% (inactive)
CCCCn1nc(C(=O)N2CCc3ccccc32)c2ccccc2c1=O | 81.5 | 110% (inactive) | 81.5% (inactive) | 91.8% (inactive) | 93.9% (inactive) | -11.2% (inactive) | 105 | 93.9 | -0.4% (inactive) | -10.6% (inactive)
CCCN(CCC)C(=O)C1CCN(c2cc(C)nc3c(-c4ccc(OC)c(OC)c4)c(C)nn23)CC1 | 81.5 | 88% (inactive) | 81.5% (inactive) | 58.1% (inactive) | 69.1% (inactive) | 44% (inactive) | 25 | 69.1 | -0.13% (inactive) | -5.08% (inactive)
Cc1ccc(Cn2ncc3c(NCCCN4CCOCC4)ncnc32)cc1 | 92.5 | 92.5% (inactive) | 92.5% (inactive) | 96.8% (inactive) | 102% (inactive) | 18.2% (inactive) | 83.6 | 102 | -2.63% (inactive) | 0.32% (inactive)
O=C(CSc1ncnc2c1cnn2-c1ccccc1)Nc1ccccc1 | 96 | 88% (inactive) | 96% (inactive) | 63.1% (inactive) | 79.7% (inactive) | 7.43% (inactive) | 72.2 | 79.7 | -7.95% (inactive) | 2.22% (inactive)
Cc1ccc(S(=O)(=O)Nc2nc3ccccc3nc2NCc2ccco2)cc1 | 114 | 93.5% (inactive) | 114% (inactive) | 86.7% (inactive) | 22.5% (active) | 0.645% (inactive) | 21.9 | 22.5 | -5.47% (inactive) | -6.51% (inactive)
